A selection: hits, their analogues and other compounds. The true share with any hit is near 11%.
M1 antagonist = M1 muscarinic receptor (rat) antagonism | P08482 | 64,000 tested, 3.4% active | AID 628 | B-score at 10 µM | CHO-M1 cells, Fluo-4 calcium, ACh EC80 antagonist mode; stronger effect = lower value;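 active = calcium fluorescence response, raw or row-and-column corrected B-score, differing from the plate sample mean either way at a set confidence level, mostly lower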
M1 ag = agonists of M1 muscarinic receptor. CHO-M1 cells, Fluo-4 calcium fluorescence, agonist mode; stronger effect = higher value. B-score at 10 µM. 64,000 tested, 3% active;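 active = fluorescence rise, raw or as B-score row- and column-corrected plate score, outside the 99.7% band of its plate's samples, either direction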
S1P1 ag-PAM = S1P1 (human) agonism or agonism potentiation. S1P1 CRE-bla cells, forskolin, beta-lactamase FRET, potentiator mode; S1P1 agonist co-added at EC20, 2 nM; 100% = saturating reference agonist, 0% = basal. activation, % at 9.5 µM. AID 449. P21453. 56,000 tested, 0.57% active;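 active = activation above a cutoff set at the mean activation of all tested compounds plus 3 SD, cut at about 54% in these data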;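 also: forskolin at 4 µM as EC80 and the EC20 agonist is SEW2871; 100% = SEW2871 at its EC100 plus forskolin at EC80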
TNAP act DEA = activators of human TNAP at intermediate phosphate acceptor | P05186 | purified TNAP, CDP-star luminescence, 100 mM DEA, 30 min; stronger effect = higher value; scale: 0 levamisole-inhibited, 1 vehicle-only enzyme | activation factor at 20 µM | 64,000 tested, under 10 active | AID 813;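 active = activation factor of at least 2 at 20 µM, relative to controls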
Target sequence (P05186 whole entry, looked up): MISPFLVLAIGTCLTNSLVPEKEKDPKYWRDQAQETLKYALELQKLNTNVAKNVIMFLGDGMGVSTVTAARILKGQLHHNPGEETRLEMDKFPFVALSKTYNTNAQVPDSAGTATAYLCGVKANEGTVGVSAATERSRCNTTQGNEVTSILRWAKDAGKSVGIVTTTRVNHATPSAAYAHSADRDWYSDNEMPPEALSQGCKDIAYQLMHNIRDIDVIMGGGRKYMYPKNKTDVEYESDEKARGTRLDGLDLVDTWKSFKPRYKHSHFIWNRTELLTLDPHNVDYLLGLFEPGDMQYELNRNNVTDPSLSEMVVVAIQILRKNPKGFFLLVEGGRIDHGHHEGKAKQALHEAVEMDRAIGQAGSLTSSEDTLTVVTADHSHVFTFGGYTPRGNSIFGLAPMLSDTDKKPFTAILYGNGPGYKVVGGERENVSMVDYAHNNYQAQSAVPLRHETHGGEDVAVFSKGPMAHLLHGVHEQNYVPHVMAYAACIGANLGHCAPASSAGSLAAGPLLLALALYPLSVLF
S1P3 ag = S1P3 (human) receptor agonism; S1P3 NFAT-BLA reporter cells, FRET ratio; relative to 1 µM S1P, basal subtracted; activation, % at 4.5 µM; 60,000 tested, 0.1% active; Q99500;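 active = activation above the screen-wide mean plus 3 SD, cut at about 4.5% in these data, passing the limit was not always enough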
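material = human S1P3 NFAT-BLA reporter CHO cells | schedule = 4 h compound at 37 °C, 2 h substrate at RT | measured by = fluorescent BLA substrate, ex 405 nm, em 460/535 nm ratio | controls = 1 µM S1P reference | replication = primary once, confirmation triplicate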
D1 mod = D1 dopamine receptor (human) allosteric modulation | P21728 | HEK293 D1, CRE-luciferase, dopamine EC30 potentiation; actives deviate in either direction | B-score at 10 µM | 58,000 tested, 5.9% active;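 active = luminescence count or its row- and column-corrected plate score outside the 99.7% band of the plate's sample wells, on either side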
An asterisk follows results filed as active; / = no result shown.

SMILES	M1 antagonist	M1 ag	S1P1 ag-PAM	TNAP act DEA	S1P3 ag	D1 mod
Cc1nc(NCCc2cnc[nH]2)c2oc3ccccc3c2n1	-1.2	-0.87	/	1	/	2.7
O=C(CN(C1CCCCC1)S(=O)(=O)c1ccc(F)cc1)NCc1ccncc1	0.71	-1.2	/	0.9	/	-0.57
Cc1cc(C(=O)CSc2nnc(-c3ccncc3)n2-c2ccccc2)c(C)n1C	0.91	-0.75	97*	0.9	0	-0.073
COC(=O)CS(=O)(=O)c1ccc2c(c1)CC(=O)N2	0.62	0.082	-2	1	0	0.43
O=C(Cn1cccc1C(=O)c1ccccc1)NCc1ccco1	-0.91	-0.11	-7	0.9	0	-3.5*
COC(=O)c1ccc(OC(=O)c2ccc(OCc3c(C)noc3C)c(OC)c2)cc1	-0.33	-0.0032	-18	1.2	0	0.88
O=C(OCn1nnc2ccccc2c1=O)c1ccc(S(=O)(=O)N2CCOCC2)cc1	-0.095	-0.27	/	0.9	/	0.065
Cc1c(C(=O)c2no[n+]([O-])c2C(=O)c2cnn(C)c2C)cnn1C	-0.34	5.8	-22	1	0	0.2
Nc1ccc(CCc2nc3ccccc3o2)cc1	-0.81	-0.42	1	0.9	0	-3.6*
Cc1cc(C(=O)CSc2nnc(-c3ccccc3)n2-c2ccccc2)c(C)n1-c1ncn[nH]1	-0.22	0.75	90*	0.9	-1	-0.038
Cc1ccc(-n2c(-c3ccncc3)nnc2-c2cccs2)cc1	0.91	0.97	17	0.8	-1	7*
CCCSc1nc(N2CCCC2)c2c(c1C#N)CC(C)(C)OC2	-0.53	-1.2	0	0.9	-4	/
CC(c1ccco1)N(C(=O)COc1ccc(Cl)cc1Cl)c1ccccn1 (stereo not given)	-1.8	1.6	/	0.9	/	-7.3*
COc1ccc(S(=O)(=O)N2CCN(S(=O)(=O)c3ccc4c(c3)OCCO4)CC2)cc1C	0.79	-0.31	-2	0.9	0	1.4
CCC(NC(=O)Nc1nnc(C(F)(F)F)s1)(C(F)(F)F)C(F)(F)F	-0.025	0.73	112*	0.9	-10	-0.45
CC1CCN(c2nc3ccccc3nc2C(C#N)C(=O)OC2CCCCC2)CC1 (stereo not given)	1.5*	3.2	-1	0.9	-1	-0.44
O=C(CCCC1=NS(=O)(=O)c2ccccc2N1)N1CCN(c2ccc(Cl)cc2)CC1	-0.21	1.6	18	1.1	0	-0.75
CCN(CC)CCN1C(=O)C(=O)/C(=C(/O)c2c(C)[nH]c(C(=O)OC)c2C)C1c1ccco1 (stereo not given)	0.2	-1.4	11	0.8	-6	-0.99
Nc1nnc(-c2ccco2)s1	-0.36	0.16	-15	0.9	0	0.75
O=C(c1cccs1)N1CCN(C/C=C/c2ccccc2)CC1	-0.58	-1	10	0.9	-1	0.83
Cc1cc2n(n1)C(c1ccc(O)cc1)Nc1ccccc1-2 (stereo not given)	0.18	0.072	2	0.9	0	0.0061
COc1cc(C2c3c(oc4c(C)cc(C)cc4c3=O)C(=O)N2Cc2cccnc2)ccc1O (stereo not given)	-0.41	-0.049	-28	0.9	-1	11*
Cc1ccc(C2CC(c3ccco3)n3nc(N)nc3N2)cc1 (stereo not given)	-0.1	0.42	10	0.9	-2	/
COc1ccccc1NC(=O)c1ccc(NS(=O)(=O)c2c(C)noc2C)cc1	-0.39	0.33	-7	0.9	0	0.036
O=C(Nc1ccc2ccccc2c1)c1cccnc1	0.28	0.59	-10	0.9	0	-1.5
SMILES	M1 antagonist	M1 ag	S1P1 ag-PAM	TNAP act DEA	S1P3 ag	D1 mod
Oc1ccc(Nc2nc(N3CCCC3)c3ccccc3n2)cc1	0.091	0.085	-61	1	0	-2.5
c1ccc2c(c1)OCC(c1nnc3sc(-c4ccc5c(c4)OCO5)nn13)O2 (stereo not given)	-0.0025	1.3	-20	0.9	0	0.75
Cc1nn2cc(-c3ccccc3)nc2s1	1.2	1.4	/	1	/	-3.9*
CC1CCCN(c2ncnc3c2cnn3-c2ccccc2)C1 (stereo not given)	-0.21	-0.15	4	1	-1	-7.6*
COc1ccc(C2C(C#N)=C(N)OC(C(C)(C)C)=C2C#N)cc1OC (stereo not given)	-0.41	0.37	-20	0.9	-1	3.2
CCCCn1c(CN2CCN(c3ccccc3)CC2)nc2c1c(=O)n(C)c(=O)n2C	-0.13	-0.013	-15	0.9	1	-1.1
Cc1ccc(-n2c(SCC(=O)NCC3CCCO3)nc3n[nH]c(C)c3c2=N)cc1Cl (stereo not given)	1.4	2	-16	/	0	-0.79
COc1ccc(OC)c(S(=O)(=O)Nc2ccc(O)c(Sc3ncn[nH]3)c2)c1	-0.55	-1.1	-14	0.5	-1	-0.15
COc1ccc2[nH]cc(CCN=C3SCC(=O)N3C)c2c1	0.37	0.04	-6	1	1	-0.2
Fc1ccc(Br)cc1C1C=C(c2ccc(Br)s2)Nc2ncnn21 (stereo not given)	-0.37	20*	22	0.9	-1	0.86
Nc1ccc(C2CCCc3nonc32)c2nonc12 (stereo not given)	/	/	11	0.9	-1	-2.8*
O=C(NC1CCCCC1)c1nn2c(C(F)(F)F)cc(-c3ccco3)nc2c1Br	-0.12	0.31	-6	0.9	0	0.83
Cc1cccc(-n2ncc3c(N4CCC(C)CC4)ncnc32)c1	-0.15	-0.0017	-15	1	0	-4.3*
CC(=O)OC1C(OC(C)=O)N(C(C)=O)C(=O)N1C(C)=O (stereo not given)	1.9*	1.7	10	0.9	-1	-0.62
O=C(O)CCC1COc2ccccc2O1 (stereo not given)	0.93	0.26	-9	1	0	0.033
Cc1ccc(C)c(N(C)C(=O)COc2cc(=O)n(C)c3ccccc23)c1	0.034	1	-17	1	-1	-0.042
CCOC(=O)c1sc(NC(=O)c2ccc(Br)o2)cc1C	-0.66	0.53	/	1	/	-3.9*
Cc1ccc(NC(=O)CN(C)S(=O)(=O)c2cccc3nsnc23)cc1	0.59	0.46	22	1	-2	-5.4*
CN(C)S(=O)(=O)c1ccc(NC(=O)c2ccccn2)cc1	-0.99	-1	-6	0.9	-1	-1.1
O=c1[nH]nnc2sc3c(c12)CCCC3	0.5	0	/	0.9	/	4.4
COC(=O)c1cccc(S(=O)(=O)N2CCN(c3nc4ccccc4s3)CC2)c1	0.64	0.79	4	0.9	-2	-2.8*
c1ccc(/N=C2\N=C(Nc3ccccn3)c3ccccc32)nc1	/	/	-35	0.8	-1	14*
CCC(C)c1ccc2oc(-c3ccc(NC(=O)c4ncn[nH]4)cc3)nc2c1 (stereo not given)	-0.49	0.53	98*	0.9	16*	-0.86
CCCN1CCCc2cc(CN)ccc21	-0.87	5.7*	-13	0.9	1	0.014
O=C(Nc1ccc(S(=O)(=O)NCc2ccco2)cc1)c1ccc2ccccc2n1	-0.33	1.5	96*	0.9	0	0.13
CCOC(=O)CNC(=O)CSc1nc2cccnc2n1C	0.023	-0.47	8	1	0	/

Screening results (PubChem BioAssay)
